Experimental data of several laboratories.
Target: SRSF protein kinase 1 (SRPK1, Homo sapiens, UniProt Q96SB4)

For CCN(CC)CCNC(=O)c1c(C)[nH]c(/C=C2\C(=O)Nc3ccc(F)cc32)c1C, the inhibition was 9% (enzyme activity, inhibitor; 10 µM).
The remaining activity of CCCOc1ccc(OC)c(F)c1C(=O)c1ccc(C(=O)N[C@@H]2CNC[C@H]2NC(=O)c2ccc3[nH]ncc3c2)cc1 is reported as 97% (enzyme activity, inhibitor; 10 µM).
CC(C)(C)c1nc(-c2cccc(NS(=O)(=O)c3c(F)cccc3F)c2F)c(-c2ccnc(N)n2)s1 has a remaining activity of 105% (enzyme activity, inhibitor, radiometric; 1 µM).
O=C(N1CCS(=O)(=O)CC1)N1C[C@H](c2ccc(OC(F)(F)F)cc2)C[C@H](c2nc(C3CC3)no2)C1 has a remaining binding of 100% (cell-free assay, competition with immobilised ligand; 1 µM).
COc1cccc2c(NCc3ccccc3)nc(-n3c(N)nc4ccccc43)nc12 has an inhibition of 5.7% (target engagement in cells, inhibitor, chemoproteomics; 20 mM).
O=C(NCc1ncc(C(F)(F)F)cc1Cl)c1ccc2c(c1)C1(CCS(=O)(=O)CC1)[C@H](C1CC1)N2S(=O)(=O)c1ccc(F)cc1 has a remaining binding of 72% (cell-free assay, competition with immobilised ligand; 1 µM).
The inhibition of CN(c1ncccc1CNc1nc(Nc2ccc3c(c2)CC(=O)N3)ncc1C(F)(F)F)S(C)(=O)=O is reported as 33.5% (enzyme activity, inhibitor; 1 µM).
CN(C)c1ncnc(-c2ccc3nc(Nc4cc(CN5CCN(C(=O)CC(F)(F)F)CC5)ccn4)[nH]c3c2)c1Cl has a remaining binding of 47% (cell-free assay, competition with immobilised ligand; 1 µM).
For Cc1ccc(Nc2nccc(N(C)c3ccc4c(C)n(C)nc4c3)n2)cc1S(N)(=O)=O, the inhibition was -7% (enzyme activity, inhibitor; 0.3 µM).
CCN(CC)c1ccc(C2=NNC(=O)CC2C)cc1[N+](=O)[O-] (stereo not drawn) gave a remaining activity of 94% (enzyme activity, inhibitor; 10 µM).
Cc1cc(NC(=O)c2cccc3cc(-c4cccc5[nH]nc(N)c45)ccc23)ccc1F has an activity vs control of 98% (enzyme activity, inhibitor; 0.1 µM).
For FC(F)(F)Oc1cccc(-c2cnc3ccc(-c4ccncc4)nn23)c1, the activity vs control was 95% (enzyme activity, inhibitor, radiometric; 1 µM).
With Cc1cnc(NC2CCOCC2)nc1-n1cnc(C(=O)NC(CN)c2cc(F)cc(Cl)c2)c1 (stereo not drawn) the remaining activity was 96% (enzyme activity, inhibitor, radiometric; 1 µM).
Cc1cc(-n2nc(Cc3cc(F)cc(C(F)(F)F)c3)nc2C)ccc1C(N)=O gave a remaining binding of 81% (cell-free assay, competition with immobilised ligand; 1 µM).
For CCCS(=O)(=O)Nc1ccc(F)c(C(=O)c2c[nH]c3ncc(-c4ccc(Cl)cc4)cc23)c1F, the inhibition was < 10% (enzyme activity, inhibitor; 1 µM).
FC(F)c1nc2ccccc2n1-c1nc(N2CCOCC2)nc(N2CCOCC2)n1 has a remaining activity of 92% (enzyme activity, inhibitor; 10 µM).
Cc1c[nH]c2nccc(Oc3c(F)cc(Nc4cc(Cl)nc(N)n4)cc3F)c12 gave a remaining binding of 100% (cell-free assay, competition with immobilised ligand; 0.1 µM).
For Nc1nc(Nc2ccccc2)sc1C(=O)c1c(F)cccc1F, the remaining activity was 6% (enzyme activity, inhibitor; 10 µM).
O=C(NS(=O)(=O)c1ccc(NCC2CCOCC2)c([N+](=O)[O-])c1)c1ccc(N2CCN(Cc3ccc(C(F)(F)F)cc3-c3ccc(Cl)cc3)CC2)cc1Oc1cnc2[nH]ccc2c1 gave a remaining binding of 100% (cell-free assay, competition with immobilised ligand; 1 µM).
With COc1cc2ncnc(Nc3ccc(Oc4ccccc4)cc3C)c2cc1OC the inhibition was 0% (enzyme activity, inhibitor; 1 µM).
For CC(C1CC1)n1cnc2c(NCc3cccc(C(F)(F)F)c3)nc(NCCN(C)C)nc21 (stereo not drawn), the inhibition was > 50% (enzyme activity, inhibitor; 5 µM).
For CNC(=O)c1cc(Oc2ccc(NC(=O)Nc3ccc(Cl)c(C(F)(F)F)c3)cc2)ccn1, the inhibition was -2% (enzyme activity, inhibitor; 0.3 µM).
For COc1cc(/C=C/C(=O)CC(=O)/C=C/c2ccc(O)c(OC)c2)ccc1O, the activity vs control was 57% (enzyme activity, inhibitor; 1 µM).
COc1cc2ncnc(Nc3ccc(F)c(Cl)c3)c2cc1OCCCN1CCOCC1 has a remaining signal of 98.3% (cell-free assay; 0.5 µM).
For Cn1c(=O)n(-c2ccc(C(C)(C)C#N)cc2)c2c3cc(-c4cnc5ccccc5c4)ccc3ncc21, the remaining activity was 106% (enzyme activity, inhibitor; 10 µM).
COc1cc(Nc2cnc(C#N)c(O[C@H](C)CN(C)C)n2)ncc1-c1cnn(C)c1 gave a remaining activity of 88% (enzyme activity, inhibitor, radiometric; 10 µM).
For O=C(Nc1cnn(-c2csc(C(=O)NC3COC3)c2)c1)Nc1ccccc1Cl, the remaining activity was 98.7% (enzyme activity, inhibitor; 5 µM).
The remaining signal of N#CCCc1ccc2c(c1)-c1[nH]c3ccc([N+](=O)[O-])cc3c1CC(=O)N2 is reported as 107% (cell-free assay; 0.5 µM).
The inhibition of c1ccc(CNc2nc(N3CCOc4ccccc43)nc3c2CCCC3)cc1 is reported as 4.3% (target engagement in cells, inhibitor, chemoproteomics; 20 mM).
CS(=O)(=O)N1CCCC(NC(=O)[C@H](CCC2CCCCC2)NC(=O)c2ccc(CNC(=O)c3cnc4ccccn34)cc2)C1 (stereo partly drawn) gave a remaining binding of 74% (cell-free assay, competition with immobilised ligand; 0.1 µM).
For Cc1ccc(C(=O)Nc2ccc(CN3CCN(C)CC3)c(C(F)(F)F)c2)cc1C#Cc1cnc2cccnn12, the remaining activity was 98% (enzyme activity, inhibitor; 23.5 nM).
O=C(NCCCC1CCCCC1)c1ccc(CNC(=O)c2cnn(-c3ccccc3)c2C(F)(F)F)cc1 has a remaining binding of 95% (cell-free assay, competition with immobilised ligand; 0.1 µM).
With COc1ccc(COc2ccc(Cc3cnc(N)nc3N)cc2OC)cc1 the remaining signal was 90.4% (cell-free assay; 0.5 µM).
